ChEMBL document CHEMBL1671617, “Correlation of antimicrobial resistance with beta-lactamases, the OmpA-like porin, and efflux pumps in clinical isolates of Acinetobacter baumannii endemic to New York City” (2008)
≈ marks a conversion by molar mass, not a printed value.

Tests used:
Type in all cases: functional
Acinetobacter baumannii [1] = test: Antimicrobial activity against ISAba1 linked with the blaOXA-51-type beta-lactamase harboring Acinetobacter baumannii unique clonal group isolate 40 expressing ampC, ompA, adeB, adeM, aadA1, aacA4, aacC2, blaSHV-5 by agar dilution method
Summary of the method: (§1)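 MICs were determined by agar dilution on Mueller-Hinton agar against multidrug-resistant clinical A. baumannii isolates from endemic regional ribotypes, with species confirmed by ribotyping. Selected agents were also tested with and without the efflux inhibitor NMP, fixed at 100 μg/ml in the agar. Meropenem was tested with and without clavulanic acid at 4 μg/ml. A fourfold or greater MIC drop with the additive was scored as significant.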

Acinetobacter baumannii [2] = test: Antimicrobial activity against ISAba1 linked with the blaOXA-51-type beta-lactamase harboring Acinetobacter baumannii beta clonal group isolate 12 expressing ompA, adeB, adeM, aacA4, aacC2, blaSHV-5 by agar dilution method; summary of the method: as §1
Acinetobacter baumannii [3] = test: Antimicrobial activity against ISAba1 linked with the blaOXA-51-type beta-lactamase harboring Acinetobacter baumannii beta clonal group isolate 15 expressing ompA, adeB, adeM, aacA4, blaSHV-5 by agar dilution method; summary of the method: as §1
Acinetobacter baumannii [4] = test: Antimicrobial activity against Acinetobacter baumannii alpha clonal group isolate 3 expressing ampC, ompA, adeB, adeM, aacC1, aadA1 by agar dilution method; summary of the method: as §1
Acinetobacter baumannii [5] = test: Antimicrobial activity against Acinetobacter baumannii nu clonal group isolate 34 expressing ampC, ompA, adeB, adeM by agar dilution method; summary of the method: as §1
Acinetobacter baumannii [6] = test: Antimicrobial activity against Acinetobacter baumannii eta clonal group isolate 36 expressing ampC, ompA, adeB, adeM by agar dilution method; summary of the method: as §1
Acinetobacter baumannii [7] = test: Antimicrobial activity against ISAba1 linked with the blaOXA-51-type beta-lactamase harboring Acinetobacter baumannii beta clonal group isolate 11 expressing ompA, adeB, adeM, blaSHV-5 by agar dilution method; summary of the method: as §1
Acinetobacter baumannii [8] = test: Antimicrobial activity against ISAba1 linked with the blaOXA-51-type beta-lactamase harboring Acinetobacter baumannii alpha clonal group isolate 8 expressing ampC, ompA, adeB, adeM, aacC1, aadA1 by agar dilution method; summary of the method: as §1
Acinetobacter baumannii [9] = test: Antimicrobial activity against ISAba1 linked with the blaOXA-51-type beta-lactamase harboring Acinetobacter baumannii zeta clonal group isolate 20 expressing ampC, ompA, adeB, adeM, aacC2 by agar dilution method; summary of the method: as §1
Acinetobacter baumannii [10] = test: Antimicrobial activity against ISAba1 linked with the blaOXA-51-type beta-lactamase harboring Acinetobacter baumannii zeta clonal group isolate 19 expressing ampC, ompA, adeB, adeM, aacC2 by agar dilution method; summary of the method: as §1
Acinetobacter baumannii [11] = test: Antimicrobial activity against ISAba1 linked with the blaOXA-51-type beta-lactamase harboring Acinetobacter baumannii beta clonal group isolate 18 expressing ompA, adeB, adeM, aacA4, blaSHV-5 by agar dilution method; summary of the method: as §1
Acinetobacter baumannii [12] = test: Antimicrobial activity against Acinetobacter baumannii nu clonal group isolate 33 expressing ampC, ompA, adeB, adeM by agar dilution method; summary of the method: as §1
Acinetobacter baumannii [13] = test: Antimicrobial activity against ISAba1 linked with the blaOXA-51-type beta-lactamase harboring Acinetobacter baumannii zeta clonal group isolate 24 expressing ampC, ompA, adeB, adeM, aadA1, aacA4, aacC2, blaSHV-5 by agar dilution method; summary of the method: as §1
Acinetobacter baumannii [14] = test: Antimicrobial activity against ISAba1 linked with the blaOXA-51-type beta-lactamase harboring Acinetobacter baumannii zeta clonal group isolate 26 expressing ampC, ompA, adeB, adeM, aadA1, aacA4, aacC2, blaSHV-5 by agar dilution method; summary of the method: as §1
Acinetobacter baumannii [15] = test: Antimicrobial activity against Acinetobacter baumannii alpha clonal group isolate 2 expressing ampC, ompA, adeB, adeM, aacC1, aadA1 by agar dilution method; summary of the method: as §1
Acinetobacter baumannii [16] = test: Antimicrobial activity against ISAba1 linked with the blaOXA-51-type beta-lactamase harboring Acinetobacter baumannii lambda clonal group isolate 30 expressing ampC, ompA, adeB, adeM, aadB, aadA1 by agar dilution method; summary of the method: as §1
Acinetobacter baumannii [17] = test: Antimicrobial activity against ISAba1 linked with the blaOXA-51-type beta-lactamase harboring Acinetobacter baumannii zeta clonal group isolate 22 expressing ampC, ompA, adeB, adeM, aadA1, aacA4, aacC2, blaSHV-5 by agar dilution method; summary of the method: as §1
Acinetobacter baumannii [18] = test: Antimicrobial activity against ISAba1 linked with the blaOXA-51-type beta-lactamase harboring Acinetobacter baumannii alpha clonal group isolate 6 expressing ampC, ompA, adeB, adeM, aacC1, aadA1 by agar dilution method; summary of the method: as §1
Acinetobacter baumannii [19] = test: Antimicrobial activity against Acinetobacter baumannii alpha clonal group isolate 5 expressing ampC, ompA, adeB, adeM, aacC1, aadA1 by agar dilution method; summary of the method: as §1
Acinetobacter baumannii [20] = test: Antimicrobial activity against ISAba1 linked with the blaOXA-51-type beta-lactamase harboring Acinetobacter baumannii beta clonal group isolate 9 expressing ampC, ompA, adeB, adeM by agar dilution method; summary of the method: as §1
Acinetobacter baumannii [21] = test: Antimicrobial activity against ISAba1 linked with the blaOXA-51-type beta-lactamase harboring Acinetobacter baumannii beta clonal group isolate 16 expressing ompA, adeB, adeM, aacA4, blaSHV-5 by agar dilution method; summary of the method: as §1
Acinetobacter baumannii [22] = test: Antimicrobial activity against Acinetobacter baumannii eta clonal group isolate 35 expressing ampC, ompA, adeB, adeM by agar dilution method; summary of the method: as §1
Acinetobacter baumannii [23] = test: Antimicrobial activity against ISAba1 linked with the blaOXA-51-type beta-lactamase harboring Acinetobacter baumannii beta clonal group isolate 17 expressing ompA, adeB, adeM, aacA4, blaSHV-5 by agar dilution method; summary of the method: as §1
Acinetobacter baumannii [24] = test: Antimicrobial activity against ISAba1 linked with the blaOXA-51-type beta-lactamase harboring Acinetobacter baumannii beta clonal group isolate 10 expressing ompA, adeB, adeM, aacA4, blaSHV-5 by agar dilution method; summary of the method: as §1
Acinetobacter baumannii [25] = test: Antimicrobial activity against Acinetobacter baumannii alpha clonal group isolate 4 expressing ampC, ompA, adeB, adeM, aacC1, aadA1 by agar dilution method; summary of the method: as §1
Acinetobacter baumannii [26] = test: Antimicrobial activity against Acinetobacter baumannii nu clonal group isolate 31 expressing ampC, ompA, adeB, adeM, aadB, aadA2 by agar dilution method
Summary of the method: (§2)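 Clinical multidrug-resistant A. baumannii isolates from endemic NYC ribotypes, with species identity confirmed by ribotyping. MICs were determined by agar dilution on Mueller-Hinton agar; tobramycin was tested by this method. Agar dilution was also run for selected agents with and without the efflux inhibitor NMP, added to the agar at a fixed 100 μg/ml.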

Acinetobacter baumannii [27] = test: Antimicrobial activity against ISAba1 linked with the blaOXA-51-type beta-lactamase harboring Acinetobacter baumannii beta clonal group isolate 13 expressing ompA, adeB, adeM, aacA4, blaSHV-5 by agar dilution method; summary of the method: as §1
Acinetobacter baumannii [28] = test: Antimicrobial activity against ISAba1 linked with the blaOXA-51-type beta-lactamase harboring Acinetobacter baumannii beta clonal group isolate 14 expressing ompA, adeB, adeM, aacA4, blaSHV-5 by agar dilution method; summary of the method: as §1
Acinetobacter baumannii [29] = test: Antimicrobial activity against Acinetobacter baumannii lambda clonal group isolate 27 expressing ampC, ompA, adeB, adeM, aadB, aadA1 by agar dilution method; summary of the method: as §1
Acinetobacter baumannii [30] = test: Antimicrobial activity against ISAba1 linked with the blaOXA-51-type beta-lactamase harboring Acinetobacter baumannii lambda clonal group isolate 29 expressing ampC, ompA, adeM, aadB, aadA1 by agar dilution method; summary of the method: as §1
Acinetobacter baumannii [31] = test: Antimicrobial activity against ISAba1 linked with the blaOXA-51-type beta-lactamase harboring Acinetobacter baumannii alpha clonal group isolate 7 expressing ampC, ompA, adeB, adeM, blaSHV-5 by agar dilution method; summary of the method: as §1
Acinetobacter baumannii [32] = test: Antimicrobial activity against Acinetobacter baumannii unique clonal group isolate 39 expressing ampC, ompA, adeM by agar dilution method; summary of the method: as §2
Acinetobacter baumannii [33] = test: Antimicrobial activity against Acinetobacter baumannii unique clonal group isolate 38 expressing ampC, ompA, adeB, adeM by agar dilution method; summary of the method: as §2
Acinetobacter baumannii [34] = test: Antimicrobial activity against ISAba1 linked with the blaOXA-51-type beta-lactamase harboring Acinetobacter baumannii alpha clonal group isolate 1 expressing ampC, ompA, adeB, adeM by agar dilution method; summary of the method: as §1
Acinetobacter baumannii [35] = test: Antimicrobial activity against ISAba1 linked with the blaOXA-51-type beta-lactamase harboring Acinetobacter baumannii zeta clonal group isolate 25 expressing ampC, ompA, adeB, adeM, aadA1, aacA4, aacC2, blaSHV-5 by agar dilution method; summary of the method: as §1
Acinetobacter baumannii [36] = test: Antimicrobial activity against ISAba1 linked with the blaOXA-51-type beta-lactamase harboring Acinetobacter baumannii zeta clonal group isolate 21 expressing ampC, ompA, adeB, adeM, aacC2, blaSHV-5 by agar dilution method; summary of the method: as §1
Acinetobacter baumannii [37] = test: Antimicrobial activity against Acinetobacter baumannii nu clonal group isolate 32 expressing ampC, ompA, adeB, adeM, aadB, aadA2 by agar dilution method; summary of the method: as §2
Acinetobacter baumannii [38] = test: Antimicrobial activity against ISAba1 linked with the blaOXA-51-type beta-lactamase harboring Acinetobacter baumannii zeta clonal group isolate 23 expressing ampC, ompA, adeB, adeM, aadA1, aacA4, aacC2, aphA6 by agar dilution method; summary of the method: as §1
Acinetobacter baumannii [39] = test: Antimicrobial activity against ISAba1 linked with the blaOXA-51-type beta-lactamase harboring Acinetobacter baumannii lambda clonal group isolate 28 expressing ampC, ompA, adeM, aadB, aadA1 by agar dilution method; summary of the method: as §1
Acinetobacter baumannii [40] = test: Antimicrobial activity against Acinetobacter baumannii unique clonal group isolate 37 expressing ampC, ompA, adeB, adeM by agar dilution method; summary of the method: as §1

What does the source list for `NC[C@H]1O[C@H](O[C@H]2[C@H](O)[C@@H](O[C@H]3O[C@H](CO)[C@@H](O)[C@H](N)[C@H]3O)[C@H](N)C[C@@H]2N)[C@H](N)C[C@@H]1O` [TOBRAMYCIN]?
MIC (Acinetobacter baumannii [1]): > 32 µg/mL; MIC (Acinetobacter baumannii [2]): > 32 µg/mL; MIC (Acinetobacter baumannii [3]): > 32 µg/mL; MIC (Acinetobacter baumannii [4]): 0.5 µg/mL (≈ 1.07 µM); MIC (Acinetobacter baumannii [5]): 1 µg/mL (≈ 2.14 µM); MIC (Acinetobacter baumannii [6]): 1 µg/mL (≈ 2.14 µM); MIC (Acinetobacter baumannii [7]): 0.5 µg/mL (≈ 1.07 µM); MIC (Acinetobacter baumannii [8]): 1 µg/mL (≈ 2.14 µM); MIC (Acinetobacter baumannii [9]): 4 µg/mL (≈ 8.56 µM); MIC (Acinetobacter baumannii [10]): 4 µg/mL (≈ 8.56 µM); MIC (Acinetobacter baumannii [11]): > 32 µg/mL; MIC (Acinetobacter baumannii [12]): 1 µg/mL (≈ 2.14 µM); MIC (Acinetobacter baumannii [13]): > 32 µg/mL; MIC (Acinetobacter baumannii [14]): > 32 µg/mL; MIC (Acinetobacter baumannii [15]): 0.5 µg/mL (≈ 1.07 µM); MIC (Acinetobacter baumannii [16]): > 32 µg/mL; MIC (Acinetobacter baumannii [17]): > 32 µg/mL; MIC (Acinetobacter baumannii [18]): < 0.25 µg/mL; MIC (Acinetobacter baumannii [19]): 0.5 µg/mL (≈ 1.07 µM); MIC (Acinetobacter baumannii [20]): 2 µg/mL (≈ 4.28 µM); MIC (Acinetobacter baumannii [21]): > 32 µg/mL; MIC (Acinetobacter baumannii [22]): 1 µg/mL (≈ 2.14 µM); MIC (Acinetobacter baumannii [23]): > 32 µg/mL; MIC (Acinetobacter baumannii [24]): 16 µg/mL (≈ 34.2 µM); MIC (Acinetobacter baumannii [25]): 0.5 µg/mL (≈ 1.07 µM); MIC (Acinetobacter baumannii [26]): > 32 µg/mL; MIC (Acinetobacter baumannii [27]): > 32 µg/mL; MIC (Acinetobacter baumannii [28]): > 32 µg/mL; MIC (Acinetobacter baumannii [29]): 0.5 µg/mL (≈ 1.07 µM); MIC (Acinetobacter baumannii [30]): 16 µg/mL (≈ 34.2 µM); MIC (Acinetobacter baumannii [31]): 0.5 µg/mL (≈ 1.07 µM); MIC (Acinetobacter baumannii [32]): < 0.25 µg/mL; MIC (Acinetobacter baumannii [33]): < 0.25 µg/mL; MIC (Acinetobacter baumannii [34]): < 0.25 µg/mL; MIC (Acinetobacter baumannii [35]): > 32 µg/mL; MIC (Acinetobacter baumannii [36]): 4 µg/mL (≈ 8.56 µM); MIC (Acinetobacter baumannii [37]): > 32 µg/mL; MIC (Acinetobacter baumannii [38]): > 32 µg/mL; MIC (Acinetobacter baumannii [39]): 16 µg/mL (≈ 34.2 µM); MIC (Acinetobacter baumannii [40]): 2 µg/mL (≈ 4.28 µM)
